Experimental data pooled from the literature.
Protocols differ between the studies behind these lines.
Target: Alpha-1D adrenergic receptor (ADRA1D, Homo sapiens, UniProt P25100)
Tested at: 10 µM
One construct used (P25100 1-572): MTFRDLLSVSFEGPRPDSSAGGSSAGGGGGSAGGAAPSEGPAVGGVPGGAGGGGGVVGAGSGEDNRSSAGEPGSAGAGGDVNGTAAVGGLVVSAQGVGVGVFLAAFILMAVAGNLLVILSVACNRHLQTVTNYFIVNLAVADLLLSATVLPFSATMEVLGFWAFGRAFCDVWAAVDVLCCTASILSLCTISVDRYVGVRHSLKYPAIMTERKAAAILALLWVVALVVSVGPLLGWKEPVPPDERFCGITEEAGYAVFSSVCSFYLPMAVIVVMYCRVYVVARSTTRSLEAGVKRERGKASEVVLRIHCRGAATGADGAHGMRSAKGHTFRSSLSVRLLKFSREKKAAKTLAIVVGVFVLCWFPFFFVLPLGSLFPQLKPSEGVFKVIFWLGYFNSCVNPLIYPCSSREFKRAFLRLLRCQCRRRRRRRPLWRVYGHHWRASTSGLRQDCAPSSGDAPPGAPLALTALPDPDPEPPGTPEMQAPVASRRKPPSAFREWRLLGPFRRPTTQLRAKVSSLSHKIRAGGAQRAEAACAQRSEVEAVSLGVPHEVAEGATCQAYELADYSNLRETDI

With `CC(C)(C)OC(=O)N1CCCC1CNC1CCC(c2cc(F)ccc2F)(S(=O)(=O)c2ccc(Cl)cc2)CC1` (centres unmarked) the inhibition was 22.5% (cell-free assay).
With `CCCNc1nc2ccccc2n1Cc1ccc(Cl)cc1` the inhibition was 10.2% (ligand displacement).
With `O=C(c1ccc(F)cc1)N(Cc1ccccc1)C1CCCCC1` the inhibition was 7% (cell-free assay).
With `N#Cc1cc(Cn2c(N3CCCC3)nc3ccccc32)ccc1F` the inhibition was -11.1% (ligand displacement).
The inhibition of `CCN(Cc1ccccc1C(F)(F)F)C(=O)C1CCN(S(=O)(=O)c2ccc3[nH]ncc3c2)CC1` is reported as 5% (ligand displacement; radioligand).
`O=C(Nc1ccc(S(=O)(=O)N2CCC(Cl)CC2)cc1)c1ccc([N+](=O)[O-])o1` has an inhibition of 8% (ligand displacement; radioligand).
The inhibition of `CC(=O)C1=C(C)N(c2cccc(C(F)(F)F)c2)C(=O)N[C@H]1c1ccc(C#N)nc1` is reported as 7.7% (ligand displacement).
For `CCN(CC)c1ccc(C2Nc3ccc(C(=O)c4ccccc4)cc3NC3=C2C(=O)CC(C)(C)C3)cc1` (centres unmarked), the inhibition was 8% (ligand displacement; radioligand).
